Bioassay records (PubChem)
The list is not random: actives were taken first. Their share in the collection is about 1%.
VIM-2 inhibitor: inhibitors of Pseudomonas aeruginosa VIM-2 metallo-beta-lactamase; purified VIM-2, nitrocefin hydrolysis, epi-absorbance fluorescence; inhibition, % at 5.6 µM; 0.89% of 290,000 active; AID 1527;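 active = inhibition above the mean of all tested compounds plus 3 SD, cutoff set per screening run, cut at about 7.5% in these data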;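 also: red hydrolysis product quenches plate fluorescence so inhibitors raise well fluorescence; 0% = enzyme with DMSO and 100% = DMSO without enzyme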
RAD54 inh: inhibitors of human RAD54 branch migration; RAD54 Holliday junction branch migration, FAM/BHQ fluorescence; inhibition, % at 10.4 µM; Q92698; 0.14% of 360,000 active;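 active = mean normalized replicate activity at least 40 and at least half of replicates scoring 40 or more; inconclusive = only one of the two criteria met; inactive = mean below 40 and under half of replicates reaching 40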;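 also: 0% = median of neutral control wells and 100% = median of positive control wells; inhibitors cause a drop in the FAM fluorescence signal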
FID counter: counter-screen for HCV NS3 helicase inhibitors: DNA intercalator displacement | DNA fluorescent intercalator displacement, fluorescence | inhibition, % at 7.9 µM | 0.17% of 290,000 active; in the data active = inhibition above about 37%;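 also: 0% = vehicle and 100% = reference compound; higher means more ethidium bromide displaced from hairpin DNA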
IMP-1 inhibitor: blocks Pseudomonas aeruginosa IMP-1 metallo-beta-lactamase | inhibition, % at 5.6 µM | 0.45% of 290,000 active | purified IMP-1, nitrocefin hydrolysis, epi-absorbance fluorescence;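 active = inhibition above the mean plus 3 SD of all compounds in the same screening run, cut at about 4.5% in these data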;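 also: 0% = IMP-1 with DMSO and 100% = DMSO wells lacking enzyme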
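System: purified IMP-1 / Input: IMP-1 dispensed at 0.2 nM / Medium: 50 mM HEPES pH 7.1, 50 µM ZnSO4, 0.05% Brij 35 / Timing: 15 min enzyme–compound preincubation, then 25 min nitrocefin reaction, 25 °C / Technique: plate fluorescence quenching by hydrolysis product, ex 480/em 530 nm / Repeats: singlicate testing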
PvdQ inh: blocks Pseudomonas aeruginosa PvdQ acylase activity; 0.063% of 340,000 active; purified PvdQ acylase, fluorescence plate reader; inhibition, % at 10 µM; in the data active = inhibition above about 30%, passing the limit was not always enough; inconclusive = no clear call, values can overlap the other calls;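 also: 0% = vehicle neutral wells and 100% = reference inhibitor wells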
VIM-2 inh confirm: VIM-2 inhibition, confirmation assay; inhibition, % at 5.6 µM; purified VIM-2 enzyme, nitrocefin absorbance; shares compounds with IMP-1 inhibitor; 73% of 200 active; in the data active = inhibition above about 8%;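 also: 0% = enzyme with vehicle and 100% = no enzyme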
TEM-1 inh 2: blocks E. coli TEM-1 beta-lactamase, VIM-2 IMP-1 counter-screen; 50% of 200 active; AID 2184; shares compounds with IMP-1 inhibitor; nitrocefin absorbance inhibition; inhibition, % at 5.6 µM; in the data active = inhibition above about 0.66%
Target sequence (P62593 whole entry, looked up): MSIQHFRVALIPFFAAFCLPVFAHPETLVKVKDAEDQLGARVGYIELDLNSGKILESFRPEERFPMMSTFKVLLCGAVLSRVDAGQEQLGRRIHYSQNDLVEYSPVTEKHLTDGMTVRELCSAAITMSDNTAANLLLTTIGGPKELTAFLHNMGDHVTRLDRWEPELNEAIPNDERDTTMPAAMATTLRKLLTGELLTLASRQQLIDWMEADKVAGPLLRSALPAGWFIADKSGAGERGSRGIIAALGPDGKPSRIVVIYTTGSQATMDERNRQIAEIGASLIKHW
IMP-1 inh conf: confirmation of P. aeruginosa IMP-1 metallo-beta-lactamase inhibitors | shares compounds with IMP-1 inhibitor | inhibition, % at 5.6 µM | AID 2189 | purified IMP-1 enzyme, absorbance substrate hydrolysis | 60% of 200 active; in the data active = inhibition above about 4.9%;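 also: 0% = enzyme with vehicle and 100% = vehicle without enzyme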
Rad54 DNA ctr: counter-screen for Rad54 inhibitors: DNA binding compounds. shares compounds with RAD54 inh. Acridine orange-DNA displacement, fluorescence polarization, 20 min. 8% of 460 active. AID 651673. AC50, µM (highest dose often 35 µM), for inactives: top-dose activity change, negative = DNA binding;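 active = signal drop giving an AC50 within twice the top valid tested concentration of each sample, actives reach about 35 µM in these data; inactive = activity opposite to expected, plus the rest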;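 also: polarization loss reports compound binding to salmon sperm DNA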
An asterisk follows results filed as active; i = inactive; ? = inconclusive; · = not tested or not shown.

SMILES | VIM-2 inhibitor | RAD54 inh | FID counter | IMP-1 inhibitor | PvdQ inh | VIM-2 inh confirm | TEM-1 inh 2 | IMP-1 inh conf | others
COCC(=O)Nc1ccc2c(c1)OC[C@@H](C)N(CC1CC1)C[C@H](C)[C@H](OC)CN(C)C2=O | · | 8 | · | · | · | · | · | ·
Cn1c2ccccc2c2ccc3c(c21)C(=O)C=CC3=O | · | · | · | · | -1 | · | · | ·
O=C1C2C(c3ccccc3)C=CC(c3ccccc3)C2C(=O)N1c1ccncc1 (stereo not given) | 25* | -8 | -39 | 65* | -2 | 11* | -1 | 29*
O=C(C[C@H]1C=C[C@H](NC(=O)C2CCOCC2)[C@@H](CO)O1)Nc1ccc(-c2ccccc2)cc1 | · | 3 | · | · | · | · | · | ·
CSC1=NSC2=NC(=O)/C(=C\c3coc4ccccc4c3=O)C(=N)N12 | -2 | · | -18 | -1 | 7 | · | · | ·
COc1ccc2c(Cl)c(C(=O)NCCCn3ccnc3)sc2c1Cl | 26* | · | 10 | 35* | -4 | 45* | -4 | 57*
CC(C)NC(=O)C(=O)c1cn(C)c2ccccc12 | -1 | 5 | 1 | 0 | -7 | · | · | ·
Cc1cc2nc3c(=O)[nH]c(=O)[nH]c3nc2c([N+](=O)[O-])c1N | 12* | -164 | 2 | 12* | -1 | 11* | 20* | 4
Cc1oc2c(C)c3oc(=O)c(CCC(=O)NCCCN4CCCC4=O)c(C)c3cc2c1C | -1 | 6 | -44 | 0 | -8 | · | · | ·
CCC(C)Nc1nc(Cl)nc(N(C#N)CN2C(=O)c3ccccc3S2(=O)=O)n1 (stereo not given) | 13* | · | -13 | 18* | -6 | 0 | -5 | -1
N#CC(C#N)=C1C=C2C=C(N3CCCCCC3)CCC2CC1 (stereo not given) | 38* | · | -8 | 38* | 5 | 64* | 92* | 58*
CO[C@@H]1CN(C)C(=O)c2ccc(NS(C)(=O)=O)cc2OC[C@@H](C)N(CC2CCCCC2)C[C@@H]1C | · | 7 | · | · | · | · | · | ·
CN1CCN(CCCNC(=O)c2cc3c(-c4ccc(Cl)cc4)nn(C)c3s2)CC1 | 0 | 61* | 29 | -4 | 0 | · | · | · | Rad54 DNA ctr=3%
N#CC(C#N)=C1C=C2C=C(N3CCOCC3)CCC2CC1 (stereo not given) | 20* | · | 9 | 17* | -6 | 64* | 76* | 60*
O=C(C[C@H]1CC[C@H]2[C@@H](COC[C@@H](O)CN2C(=O)c2ccncc2)O1)NCc1cccc(F)c1 | · | 0 | · | · | · | · | · | ·
CC(C)(C)c1cc(NCCCn2ccnc2)n2ncc(-c3ccccc3)c2n1 | -4 | -3 | 17 | -4 | -8 | · | · | ·
Cc1cc(=O)oc2cc(OCC(=O)NC3CCN(Cc4ccccc4)CC3)ccc12 | 4 | 0 | 9 | -2 | 8 | · | · | ·
Cc1cccn2c(=O)c3cc(C(=O)NCCCn4ccnc4)n(C)c3nc12 | 10* | 11 | 2 | 23* | -18 | 32* | -4 | 2
c1c[nH]c(CN2CCN(Cc3ncc[nH]3)CC2)n1 | · | ? | · | · | -9 | · | · | · | Rad54 DNA ctr=-11%
O=C1c2cccc3c(O)ccc(c23)C(=O)N1c1ccc(Cl)cc1 | 30* | i | -10 | 22* | -13 | 22* | 29* | 18*
CC(C)NC(=O)Nc1ccc2c(c1)C(=O)N([C@@H](C)CO)C[C@H](C)[C@@H](CN(C)Cc1ccc(-c3ccccc3)cc1)O2 | · | 4 | · | · | · | · | · | ·
CC(c1ccccc1)n1c(-c2ccc(Cl)cc2)n[nH]c1=S (stereo not given) | -2 | -6 | -30 | -2 | -17 | · | · | ·
O=P(O)(O)c1cc(-c2ccccc2)oc1-c1ccccc1 | 30* | · | -10 | 22* | -5 | 40* | -2 | 23*
Cc1c(O)ccc(C(=O)CN2CCN(Cc3ccc4c(c3)OCO4)CC2)c1O | 91* | 5 | 98* | 87* | -17 | -1 | -6 | -2
CC(=O)Nc1cc(-c2ccc(N3CCN(C)CC3)cc2)cn2c(-c3cccc(C(C)=O)c3)cnc12 | · | 79* | · | · | · | · | · | · | Rad54 DNA ctr=-2%
SMILES | VIM-2 inhibitor | RAD54 inh | FID counter | IMP-1 inhibitor | PvdQ inh | VIM-2 inh confirm | TEM-1 inh 2 | IMP-1 inh conf | others
O=C(Cc1ccncc1)NCC[C@H]1CC[C@H](NC(=O)C2CCC2)[C@@H](CO)O1 | · | -3 | · | · | · | · | · | ·
Cc1ccc(/C=N/n2c(-c3ccccc3)n[nH]c2=S)cc1 | -3 | 1 | -22 | -6 | 5 | · | · | ·
Cc1noc(C)c1NC(=O)NCC[C@@H]1CC[C@H](NC(=O)Nc2cccc(F)c2)[C@H](CO)O1 | · | -10 | · | · | · | · | · | ·
CCN1CCN(C2=CC3=CC(=C(C#N)C#N)CCC3CC2)CC1 (stereo not given) | 55* | · | -4 | 72* | 6 | 62* | 67* | 58*
C/C=C/c1cnc2c(c1)C(=O)N([C@@H](C)CO)C[C@@H](C)[C@H](CN(C)Cc1ccc3c(c1)OCO3)O2 | · | 4 | · | · | · | · | · | ·
CN1CCN(C2=CC3=CC(=C(C#N)C#N)CCC3CC2)CC1 (stereo not given) | 58* | · | -7 | 67* | 12 | 62* | 66* | 63*
CC(C)CSc1ncc(-c2cccc(C(F)(F)F)c2)cn1 | -3 | ? | 3 | -3 | -10 | · | · | · | Rad54 DNA ctr=-13%
CC(=O)Nc1cc(-c2cccc(C(=O)NCCN(C)C)c2)cn2c(-c3ccc(S(C)(=O)=O)cc3)cnc12 | · | 56* | · | · | · | · | · | · | Rad54 DNA ctr=-17%
CCOC(=O)/C(=C\C=C1/Sc2ccccc2N1CC)C(C)=O | 8.5* | -164 | -22 | 7.8* | 1 | 7 | 0.7* | 4
c1ccc(N2CCN(Cc3nc4ccccc4[nH]3)CC2)nc1 | -2 | -5 | -7 | -1 | -10 | · | · | ·
COc1cc(OC)c(-c2c3cc(O)c(=O)cc-3oc3cc(O)c(O)cc23)cc1OC | 16* | · | -35 | 7.0* | 2 | 49* | 75* | 46*
CCOC(=O)c1c2c3c(cccc3n(C)c1=O)C(=O)c1ccccc1-2 | 15* | -5 | 3 | 21* | 8 | 20* | 1.4* | 7.9*
OCC1(CCOc2ccccc2)CCN(Cc2ccccc2C(F)(F)F)CC1 | -2 | -2 | 5 | -3 | 9 | · | · | ·
CCOCCCNc1c2c(nc3cc(-c4ccc(F)cc4)nn13)CCC2 | -1 | · | -5 | -1 | 6 | · | · | ·
CC(=O)Nc1ccc(N2C(=O)c3cccc4c(O)ccc(c34)C2=O)cc1 | 40* | -12 | -14 | 34* | -6 | 30* | 34* | 28*
CCCCN(CC)CCNC(=O)c1cc2c(=O)[nH]c3ccc(C)cc3c2s1 | 8.3* | ? | 13 | -3 | -15 | · | · | · | Rad54 DNA ctr=-20%
